In one series the target is Integrin alpha-4/beta-1 (Homo sapiens, UniProt P05556+P13612). Put plainly: Inhibition of integrin alpha4beta1 receptor-mediated human Molt-4 cell adhesion to CS1 peptide. The format is cell-based.
Series [1] is described as follows: Partition coefficient, log P of the compound. The format is physicochemical. Particulars: octanol/water. The method, boiled down: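 logP extrapolated from reverse-phase HPLC retention time converted to capacity factor k, against a standard calibration curve built from compounds of known logP.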

Sequence of Integrin alpha-4/beta-1 (P05556 whole entry): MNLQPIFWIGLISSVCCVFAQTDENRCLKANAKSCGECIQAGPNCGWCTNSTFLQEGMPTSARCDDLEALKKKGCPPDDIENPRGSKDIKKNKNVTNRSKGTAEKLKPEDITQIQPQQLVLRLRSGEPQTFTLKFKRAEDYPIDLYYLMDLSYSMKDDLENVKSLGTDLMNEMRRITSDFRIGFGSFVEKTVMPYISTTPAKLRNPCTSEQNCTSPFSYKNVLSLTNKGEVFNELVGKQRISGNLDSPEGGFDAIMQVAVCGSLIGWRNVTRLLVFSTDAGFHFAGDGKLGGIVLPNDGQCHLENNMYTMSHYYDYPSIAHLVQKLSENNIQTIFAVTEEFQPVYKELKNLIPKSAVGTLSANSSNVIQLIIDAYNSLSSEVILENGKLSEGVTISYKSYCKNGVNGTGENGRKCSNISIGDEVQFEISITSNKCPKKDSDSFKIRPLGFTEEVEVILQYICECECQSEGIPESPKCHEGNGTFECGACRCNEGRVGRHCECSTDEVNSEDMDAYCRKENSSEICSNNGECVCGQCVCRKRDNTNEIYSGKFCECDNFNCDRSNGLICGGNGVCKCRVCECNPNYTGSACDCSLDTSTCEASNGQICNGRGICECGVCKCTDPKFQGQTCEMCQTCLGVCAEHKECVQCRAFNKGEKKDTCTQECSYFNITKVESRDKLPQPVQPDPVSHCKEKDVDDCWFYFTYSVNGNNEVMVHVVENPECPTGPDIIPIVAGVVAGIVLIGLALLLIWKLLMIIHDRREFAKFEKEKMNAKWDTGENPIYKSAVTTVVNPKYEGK
Sequence of Integrin alpha-4/beta-1 (P13612 whole entry): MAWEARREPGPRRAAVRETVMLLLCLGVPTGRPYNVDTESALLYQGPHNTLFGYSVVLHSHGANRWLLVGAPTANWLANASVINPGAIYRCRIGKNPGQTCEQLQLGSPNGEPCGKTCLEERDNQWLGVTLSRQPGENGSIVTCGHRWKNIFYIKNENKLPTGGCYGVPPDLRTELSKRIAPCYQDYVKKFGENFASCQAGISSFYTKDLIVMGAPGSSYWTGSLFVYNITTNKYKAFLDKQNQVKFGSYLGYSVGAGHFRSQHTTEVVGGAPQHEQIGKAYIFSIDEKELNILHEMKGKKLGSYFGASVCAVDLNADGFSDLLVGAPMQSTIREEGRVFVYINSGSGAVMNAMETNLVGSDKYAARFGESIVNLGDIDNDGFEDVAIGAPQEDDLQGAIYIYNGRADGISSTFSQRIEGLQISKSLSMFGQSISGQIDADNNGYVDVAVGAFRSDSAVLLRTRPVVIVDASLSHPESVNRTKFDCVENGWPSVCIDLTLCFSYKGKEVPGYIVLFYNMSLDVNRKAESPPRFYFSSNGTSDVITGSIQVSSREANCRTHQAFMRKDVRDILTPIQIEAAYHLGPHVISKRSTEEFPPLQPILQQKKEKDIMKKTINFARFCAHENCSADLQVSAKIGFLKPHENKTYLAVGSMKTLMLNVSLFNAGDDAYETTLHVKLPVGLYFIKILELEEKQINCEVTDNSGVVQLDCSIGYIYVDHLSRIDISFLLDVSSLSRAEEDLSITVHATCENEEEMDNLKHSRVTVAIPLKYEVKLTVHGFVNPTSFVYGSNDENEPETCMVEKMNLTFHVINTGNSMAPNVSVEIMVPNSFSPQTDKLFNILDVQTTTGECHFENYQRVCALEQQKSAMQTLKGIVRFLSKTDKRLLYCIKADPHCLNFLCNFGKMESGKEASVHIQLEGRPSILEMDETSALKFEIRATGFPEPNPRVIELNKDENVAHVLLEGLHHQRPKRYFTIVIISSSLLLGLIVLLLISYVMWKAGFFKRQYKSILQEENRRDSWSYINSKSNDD

Regarding `NC(=O)C1(NC(=O)[C@@H](CCCC(=O)O)NC(=O)[C@@H](CCCCNC(=O)/C=C/c2cccnc2)NC(=O)c2ccc(Nc3nc4ccccc4[nH]3)cc2)CCCCC1`, the IC50 – broadly, the concentration at which inhibition is half-maximal – against Integrin alpha-4/beta-1 was 0.42 µM. Moreover, in series [1], the logP – broadly, a log measure of how a compound divides between an organic and an aqueous phase – came to 1.83.

`NC(=O)C1(NC(=O)[C@@H](CCCC(=O)O)NC(=O)[C@@H](CCCCNC(=O)/C=C/c2cccnc2)NC(=O)c2cccc(Nc3nc4ccccc4[nH]3)c2)CCCCC1`: the midpoint of inhibition against Integrin alpha-4/beta-1, the IC50, lay at 0.186 µM. Further, the lipophilicity (logP) in series [1] is 2.12.

In turn, `NC(=O)C1(NC(=O)[C@@H](CCCC(=O)O)NC(=O)[C@@H](CCCCNC(=O)/C=C/c2cccnc2)NC(=O)Cc2ccc(Nc3nc4ccccc4[nH]3)cc2)CCCCC1` showed an IC50 against Integrin alpha-4/beta-1 of 0.000305 µM. Besides, the logP in series [1] amounted to 2.23.

In the case of `NC(=O)C1(NC(=O)[C@@H](CCCC(=O)O)NC(=O)[C@@H](CCCCNC(=O)/C=C/c2cccnc2)NC(=O)CCc2ccc(Nc3nc4ccccc4[nH]3)cc2)CCCCC1`, the IC50 against Integrin alpha-4/beta-1 was determined as 0.344 µM. In series [1], this compound gave a logP of 2.8.

On to `Cc1cccc2[nH]c(Nc3ccc(C(=O)N[C@H](CCCCNC(=O)/C=C/c4cccnc4)C(=O)N[C@H](CCCC(=O)O)C(=O)NC4(C(N)=O)CCCCC4)cc3)nc12`, for which the IC50 on Integrin alpha-4/beta-1 was 0.655 µM. In series [1], this compound yielded a logP of 1.86.

Turning to `NC(=O)C1(NC(=O)[C@@H](CCCC(=O)O)NC(=O)[C@@H](CCCCNC(=O)/C=C/c2cccnc2)NC(=O)Cc2ccc(Nc3nc4cc(Br)ccc4[nH]3)cc2)CCCCC1`, at Integrin alpha-4/beta-1, the IC50 turned out to be 0.34 µM. For the same compound, in series [1], the log partition coefficient (logP) is 1.96.

On to `CC(C(=O)N[C@H](CCCCNC(=O)/C=C/c1cccnc1)C(=O)N[C@H](CCCC(=O)O)C(=O)NC1(C(N)=O)CCCCC1)c1ccc(Nc2nc3ccccc3[nH]2)cc1` (stereo partly specified), for which, on Integrin alpha-4/beta-1, it took 0.444 µM to reach half-maximal inhibition (IC50). In series [1], this compound yielded a log partition coefficient (logP) of 2.63.

At Integrin alpha-4/beta-1, `Cc1cccc2[nH]c(Nc3ccc(CC(=O)N[C@H](CCCCNC(=O)/C=C/c4cccnc4)C(=O)N[C@H](CCCC(=O)O)C(=O)NC4(C(N)=O)CCCCC4)cc3)nc12` registered an IC50 of 0.0275 µM. Further, the log partition coefficient (logP) in series [1] was determined as 2.58.

Source of the values: ChEMBL document CHEMBL1138247 (J Med Chem, 2007).
